≈ marks a conversion by molar mass, not a printed value.
Legend:
Format in all cases: functional
Candida tropicalis = assay: In vitro minimum inhibitory concentration against Candida tropicalis Berkout KCCM 50662 strain at 37 degree C after 1 day of treatment; settings: KCCM 50662, 24 h
Outline: (§1)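 Two-fold broth dilution MIC in modified Sabouraud dextrose broth, inoculum about 1 × 10⁵ cells/mL, incubated at 37 °C. MIC was read after 1 day for the Candida species and after 2 days for A. niger.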

Pichia kudriavzevii = assay: In vitro minimum inhibitory concentration against Candida krusei Berkout KCCM 11655 strain at 37 degree C after 1 day of treatment; settings: KCCM 11655, 24 h; outline: as §1
Aspergillus niger = assay: In vitro minimum inhibitory concentration against Aspergillus niger KCTC 1231 strain at 37 degree C after 2 day of treatment; settings: KCTC 1231, 48 h; outline: as §1
Candida albicans = assay: In vitro minimum inhibitory concentration against Candida albicans Berkout KCCM 50235 strain at 37 degree C after 1 day of treatment; settings: KCCM 50235, 24 h; outline: as §1

Row | SMILES | MIC (Candida tropicalis) | MIC (Pichia kudriavzevii) | MIC (Aspergillus niger) | MIC (Candida albicans)
1 | COC(=O)c1cc2c(s1)C(=O)C(Cl)=C(Nc1ccc(Cl)cc1)C2=O | 6.3 µg/mL (≈ 16.5 µM) | 25 µg/mL (≈ 65.4 µM) | 25 µg/mL (≈ 65.4 µM) | 12.5 µg/mL (≈ 32.7 µM)
2 | O=C1C(Nc2ccc(O)cc2)=CC(=O)c2sc(CO)cc21 | 0.8 µg/mL (≈ 2.65 µM) | 12.5 µg/mL (≈ 41.5 µM) | 0.8 µg/mL (≈ 2.65 µM) | 0.8 µg/mL (≈ 2.65 µM)
3 | Cc1ccc(NC2=C(Cl)C(=O)c3sc(CO)cc3C2=O)cc1 | 1.6 µg/mL (≈ 4.79 µM) | 0.8 µg/mL (≈ 2.4 µM) | 50 µg/mL (≈ 150 µM) | 50 µg/mL (≈ 150 µM)
4 | O=C1C(Nc2ccc(Cl)cc2)=CC(=O)c2sc(CO)cc21 | 12.5 µg/mL (≈ 39.1 µM) | > 25 µg/mL | 25 µg/mL (≈ 78.2 µM) | > 50 µg/mL
5 | O=C1C(Nc2ccc(C(F)(F)F)cc2)=C(Cl)C(=O)c2sc(CO)cc21 | 0.4 µg/mL (≈ 1.03 µM) | 3.2 µg/mL (≈ 8.25 µM) | 50 µg/mL (≈ 129 µM) | 50 µg/mL (≈ 129 µM)
6 | O=C1C(Nc2ccc(F)cc2)=CC(=O)c2sc(CO)cc21 | 12.5 µg/mL (≈ 41.2 µM) | > 25 µg/mL | 25 µg/mL (≈ 82.4 µM) | 50 µg/mL (≈ 165 µM)
7 | COC(=O)c1cc2c(s1)C(=O)C=C(Nc1ccc(I)cc1)C2=O | 0.2 µg/mL (≈ 0.455 µM) | 6.3 µg/mL (≈ 14.3 µM) | 50 µg/mL (≈ 114 µM) | 50 µg/mL (≈ 114 µM)
8 | O=C1C(Nc2ccccc2)=C(Cl)C(=O)c2sc(CO)cc21 | 3.2 µg/mL (≈ 10 µM) | 1.6 µg/mL (≈ 5 µM) | 12.5 µg/mL (≈ 39.1 µM) | 6.3 µg/mL (≈ 19.7 µM)
9 | COC(=O)c1cc2c(s1)C(=O)C(Cl)=C(Nc1ccc(OC)cc1)C2=O | 6.3 µg/mL (≈ 16.7 µM) | 3.2 µg/mL (≈ 8.47 µM) | 50 µg/mL (≈ 132 µM) | 3.2 µg/mL (≈ 8.47 µM)
10 | COC(=O)c1cc2c(s1)C(=O)C=C(Nc1ccc(C)cc1)C2=O | 3.2 µg/mL (≈ 9.78 µM) | 6.3 µg/mL (≈ 19.2 µM) | 50 µg/mL (≈ 153 µM) | 50 µg/mL (≈ 153 µM)
11 | O=C1C(Nc2ccc(I)cc2)=CC(=O)c2sc(CO)cc21 | 1.6 µg/mL (≈ 3.89 µM) | 25 µg/mL (≈ 60.8 µM) | 3.2 µg/mL (≈ 7.78 µM) | 50 µg/mL (≈ 122 µM)
12 | O=C1C(Nc2ccc(Br)cc2)=C(Cl)C(=O)c2sc(CO)cc21 | 0.8 µg/mL (≈ 2.01 µM) | 0.8 µg/mL (≈ 2.01 µM) | 50 µg/mL (≈ 125 µM) | 50 µg/mL (≈ 125 µM)
13 | O=C1C(Nc2ccc(O)cc2)=C(Cl)C(=O)c2sc(CO)cc21 | 25 µg/mL (≈ 74.5 µM) | > 50 µg/mL | > 50 µg/mL | > 50 µg/mL
14 | O=C1C(Nc2ccc(Cl)cc2)=C(Cl)C(=O)c2sc(CO)cc21 | 0.4 µg/mL (≈ 1.13 µM) | 1.6 µg/mL (≈ 4.52 µM) | > 50 µg/mL | 12.5 µg/mL (≈ 35.3 µM)
15 | O=C1C(Nc2ccc(C(F)(F)F)cc2)=CC(=O)c2sc(CO)cc21 | 0.8 µg/mL (≈ 2.26 µM) | 12.5 µg/mL (≈ 35.4 µM) | 0.8 µg/mL (≈ 2.26 µM) | 0.8 µg/mL (≈ 2.26 µM)
16 | O=C1C=CC(=O)c2sc(CO)cc21 | 25 µg/mL (≈ 129 µM) | 50 µg/mL (≈ 257 µM) | 50 µg/mL (≈ 257 µM) | > 50 µg/mL
17 | COC(=O)c1cc2c(s1)C(=O)C(Cl)=C(Nc1ccc(C(F)(F)F)cc1)C2=O | 1.6 µg/mL (≈ 3.85 µM) | 25 µg/mL (≈ 60.1 µM) | 50 µg/mL (≈ 120 µM) | 12.5 µg/mL (≈ 30.1 µM)
18 | COC(=O)c1cc2c(s1)C(=O)C=CC2=O | 25 µg/mL (≈ 113 µM) | > 50 µg/mL | > 50 µg/mL | > 50 µg/mL
19 | Cc1ccc(NC2=CC(=O)c3sc(CO)cc3C2=O)cc1 | 25 µg/mL (≈ 83.5 µM) | 25 µg/mL (≈ 83.5 µM) | 3.2 µg/mL (≈ 10.7 µM) | > 50 µg/mL
20 | COC(=O)c1cc2c(s1)C(=O)C=C(Nc1ccc(O)cc1)C2=O | 0.4 µg/mL (≈ 1.21 µM) | 12.5 µg/mL (≈ 38 µM) | 50 µg/mL (≈ 152 µM) | 50 µg/mL (≈ 152 µM)

Row | SMILES | MIC (Candida tropicalis) | MIC (Pichia kudriavzevii) | MIC (Aspergillus niger) | MIC (Candida albicans)
21 | COC(=O)c1cc2c(s1)C(=O)C(Cl)=C(Nc1ccc(Br)cc1)C2=O | 3.2 µg/mL (≈ 7.5 µM) | 25 µg/mL (≈ 58.6 µM) | 25 µg/mL (≈ 58.6 µM) | 0.8 µg/mL (≈ 1.87 µM)
22 | O=C1C(Nc2ccc(Br)cc2)=CC(=O)c2sc(CO)cc21 | 12.5 µg/mL (≈ 34.3 µM) | 3.2 µg/mL (≈ 8.79 µM) | 3.2 µg/mL (≈ 8.79 µM) | 50 µg/mL (≈ 137 µM)
23 | COC(=O)c1cc2c(s1)C(=O)C=C(Nc1ccc(Cl)cc1)C2=O | 6.3 µg/mL (≈ 18.1 µM) | 25 µg/mL (≈ 71.9 µM) | 50 µg/mL (≈ 144 µM) | 50 µg/mL (≈ 144 µM)
24 | COC(=O)c1cc2c(s1)C(=O)C=C(Nc1ccc(Br)cc1)C2=O | 0.2 µg/mL (≈ 0.51 µM) | 12.5 µg/mL (≈ 31.9 µM) | 50 µg/mL (≈ 127 µM) | 50 µg/mL (≈ 127 µM)
25 | COc1ccc(NC2=CC(=O)c3sc(CO)cc3C2=O)cc1 | 0.8 µg/mL (≈ 2.54 µM) | 25 µg/mL (≈ 79.3 µM) | 3.2 µg/mL (≈ 10.1 µM) | 3.2 µg/mL (≈ 10.1 µM)
26 | COC(=O)c1cc2c(s1)C(=O)C=C(Nc1ccc(C(F)(F)F)cc1)C2=O | 12.5 µg/mL (≈ 32.8 µM) | 1.6 µg/mL (≈ 4.2 µM) | 50 µg/mL (≈ 131 µM) | 50 µg/mL (≈ 131 µM)
27 | O=C1C(Nc2ccc(I)cc2)=C(Cl)C(=O)c2sc(CO)cc21 | 1.6 µg/mL (≈ 3.59 µM) | 1.6 µg/mL (≈ 3.59 µM) | 50 µg/mL (≈ 112 µM) | 50 µg/mL (≈ 112 µM)
28 | COC(=O)c1cc2c(s1)C(=O)C(Cl)=C(Nc1ccc(O)cc1)C2=O | 0.8 µg/mL (≈ 2.2 µM) | 6.3 µg/mL (≈ 17.3 µM) | 50 µg/mL (≈ 137 µM) | 12.5 µg/mL (≈ 34.4 µM)
29 | O=C1C(Nc2ccc(F)cc2)=C(Cl)C(=O)c2sc(CO)cc21 | 0.4 µg/mL (≈ 1.18 µM) | 1.6 µg/mL (≈ 4.74 µM) | 50 µg/mL (≈ 148 µM) | 12.5 µg/mL (≈ 37 µM)
30 | COC(=O)c1cc2c(s1)C(=O)C(Cl)=C(Nc1ccc(F)cc1)C2=O | 6.3 µg/mL (≈ 17.2 µM) | 25 µg/mL (≈ 68.3 µM) | 12.5 µg/mL (≈ 34.2 µM) | 12.5 µg/mL (≈ 34.2 µM)
31 | O=C1C(Nc2ccccc2)=CC(=O)c2sc(CO)cc21 | 0.8 µg/mL (≈ 2.8 µM) | 6.3 µg/mL (≈ 22.1 µM) | 0.8 µg/mL (≈ 2.8 µM) | 50 µg/mL (≈ 175 µM)
32 | COc1ccc(NC2=C(Cl)C(=O)c3sc(CO)cc3C2=O)cc1 | 1.6 µg/mL (≈ 4.57 µM) | 3.2 µg/mL (≈ 9.15 µM) | 50 µg/mL (≈ 143 µM) | 25 µg/mL (≈ 71.5 µM)
33 | COC(=O)c1cc2c(s1)C(=O)C=C(Nc1ccc(F)cc1)C2=O | 25 µg/mL (≈ 75.5 µM) | 25 µg/mL (≈ 75.5 µM) | > 50 µg/mL | > 50 µg/mL
34 | COC(=O)c1cc2c(s1)C(=O)C(Cl)=C(Nc1ccccc1)C2=O | 3.2 µg/mL (≈ 9.2 µM) | 6.3 µg/mL (≈ 18.1 µM) | 12.5 µg/mL (≈ 35.9 µM) | 0.8 µg/mL (≈ 2.3 µM)
35 | COC(=O)c1cc2c(s1)C(=O)C=C(Nc1ccccc1)C2=O | 6.3 µg/mL (≈ 20.1 µM) | 12.5 µg/mL (≈ 39.9 µM) | 50 µg/mL (≈ 160 µM) | 50 µg/mL (≈ 160 µM)
36 | COC(=O)c1cc2c(s1)C(=O)C(Cl)=C(Nc1ccc(I)cc1)C2=O | 1.6 µg/mL (≈ 3.38 µM) | 25 µg/mL (≈ 52.8 µM) | 3.2 µg/mL (≈ 6.76 µM) | 6.3 µg/mL (≈ 13.3 µM)
37 | COC(=O)c1cc2c(s1)C(=O)C=C(Nc1ccc(OC)cc1)C2=O | 6.3 µg/mL (≈ 18.3 µM) | 25 µg/mL (≈ 72.8 µM) | > 50 µg/mL | > 50 µg/mL
38 | COC(=O)c1cc2c(s1)C(=O)C(Cl)=C(Nc1ccc(C)cc1)C2=O | 12.5 µg/mL (≈ 34.5 µM) | 25 µg/mL (≈ 69.1 µM) | 50 µg/mL (≈ 138 µM) | 0.8 µg/mL (≈ 2.21 µM)
39 | Nc1nc(=O)[nH]cc1F [FLUCYTOSINE] | 12.5 µg/mL (≈ 96.8 µM) | 6.3 µg/mL (≈ 48.8 µM) | 12.5 µg/mL (≈ 96.8 µM) | 6.3 µg/mL (≈ 48.8 µM)
